# Compound activity from PubChem.
# PfHsp90 set2: growth inhibition of PfHsp90-expressing yeast, primary screen, antimalarial PfHsp90 inhibitor project, S. cerevisiae, BacTiter-Glo luminescence, single point, set 2; BacTiter-Glo ATP, 48 h; yeast lacking PDR1 and PDR3 efflux regulators; inhibition, % at 9.4 µM; 310,000 compounds, 0.32% hits;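 active means every replicate shows inhibition above about 80%, whatever the replicate mean, limit read from the data; inconclusive means mean inhibition reaches the set limit but some replicate falls short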;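 further: 0% = DMSO neutral controls and 100% = 20 µM radicicol positive controls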
# N-glyco inh: increase of ERlucT glycosylation luciferase signal, primary screen, N-linked glycosylation inhibitor project, D54 ERlucT cells, luminescence, set 2. D54 ERlucT glycosylation luciferase reporter, 24 h; percent of 100 nM tunicamycin response. reporter increase, % at 12.5 µM. 360,000 compounds, 0.23% hits. AID 588692, 2011;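 active means mean luciferase reporter signal, scaled so untreated is 0 and the glycosylation-blocking control 100, at or above a set limit in every replicate; inconclusive means mean reaches the limit but not every replicate does; inactive means mean below the limit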;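 further: luciferase carries N-glycosylation sites so blocking glycosylation raises the light; 0% = median of neutral control wells and 100% = median of 100 nM tunicamycin wells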
# HIV Env fusion: inhibitors of HIV-1 Env-driven cell-cell fusion, primary screen, HeLa-JRFL effector, CEM21 target cells, luciferase; inhibition, % at 12.3 µM; 360,000 compounds, 1.1% hits;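 active means mean replicate inhibition score of at least 50 and every replicate individually at or above 50; inconclusive means only one of the two criteria met; inactive means mean below 50 and not all replicates reaching 50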;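 further: 0% = plate neutral controls and 100% = maraviroc near 300 nM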
# Arrestin-AP2 inh: inhibitors of beta-arrestin/AP2 binding, primary screen, biochemical, GPCR trafficking, flow cytometry | beta-arrestin 1 C-terminal peptide binding to AP2 beta2-adaptin appendage (human) | FITC-arrestin peptide / GST-AP2 beads; AP2 beta2 appendage carries R879A mutation | inhibition, % at 10 µM | 340,000 compounds, 0.31% hits;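 active means inhibition above a set limit, near 3 SD of compounds lacking own fluorescence, cut at about 54% in these data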;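 further: plate controls were DMSO wells for no effect and 5 µM unlabelled arrestin peptide for full effect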
#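 Assay system: GST-AP2 R879A bound to glutathione beads, E. coli-expressed; Medium: PBS with 0.05% Tween 20 and 0.1% BSA; Also added: fluorescein-tagged arrestin peptide at 50 nM final; Timing: 12 min plus 1 h, RT; Measured by: flow cytometry, FL1 (488/535 nm); Evaluation: percent drop in bead-associated FITC signal.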
# Rtt109 HAT inh: inhibitors of C. albicans Rtt109/Vps75 HAT, primary screen, biochemical, ThioGlo CoA-SH fluorescence, plate reader. inhibition, % at 34.9 µM. purified Rtt109/Vps75, 4 h. Histone acetyltransferase RTT109 (Candida albicans (strain SC5314 / ATCC MYA-2876)), …. 330,000 compounds, 0.16% hits;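 active means inhibition of at least 50% in every replicate; inconclusive means best replicate reaches 50% inhibition but some replicates fall short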
# Target sequence (Q5AAJ8 whole entry, looked up): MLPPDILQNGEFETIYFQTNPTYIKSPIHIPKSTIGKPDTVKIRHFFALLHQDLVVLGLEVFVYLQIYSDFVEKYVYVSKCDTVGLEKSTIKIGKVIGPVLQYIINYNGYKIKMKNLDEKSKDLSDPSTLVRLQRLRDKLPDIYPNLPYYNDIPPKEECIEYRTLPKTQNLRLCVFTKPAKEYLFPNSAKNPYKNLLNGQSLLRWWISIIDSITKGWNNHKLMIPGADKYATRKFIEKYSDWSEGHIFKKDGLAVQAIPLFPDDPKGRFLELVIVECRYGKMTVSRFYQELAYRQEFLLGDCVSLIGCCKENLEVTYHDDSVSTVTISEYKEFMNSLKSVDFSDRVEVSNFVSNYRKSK
# PAX8 reporter: inhibitors of PAX8-driven TPO luciferase reporter, primary screen, RMG-I cells, single concentration; inhibition, % at 12.6 µM; AID 652154, 2013; 360,000 compounds, 1.2% hits; SteadyGlo, 24 h;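 active means mean replicate inhibition at least 60% with every replicate also reaching 60%; inconclusive means only one of the two criteria is met; inactive means mean below 60% and not all replicates reaching 60%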;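 further: luciferase light reporting Pax8 driven TPO promoter activity; plate controls were median of neutral control wells for no effect and mitoxantrone controls for full effect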
# The depositor's hits bear a star; ? = inconclusive; / = not tested or not shown; [ ] = dose if it differs, or a comment. Most compounds without a hit are left out; they make up all but 2.3% or so of the library.
SMILES,PfHsp90 set2,N-glyco inh,HIV Env fusion,Arrestin-AP2 inh,Rtt109 HAT inh,PAX8 reporter
CC(=O)N1CCCCN2[C@H](C1)[C@H](c1ccc(-c3cccc(C)c3)cc1)[C@@H]2CO,/,/,/,/,/,74*
COc1cc(-c2cc3nc(NCCc4ccc(S(N)(=O)=O)cc4)ccn3n2)cc(OC)c1OC,/,13,-7,/,/,8
C/C=C/c1ccc([C@H]2[C@@H](CO)N[C@@H]2CN(CC(C)C)C(=O)c2ccccn2)cc1,/,/,/,/,/,-5
Cc1nn(C)c(C)c1CN(C)S(=O)(=O)c1ccc2ccccc2c1,8,-2,72*,2,3,36
COc1ccc(N=C2SCC(=O)N2CCc2ccc(OC)c(OC)c2)cc1,2,-2,23,-11,1,-18
CNC[C@@H]1Oc2ncc(Br)cc2C(=O)N([C@H](C)CO)C[C@H]1C,/,/,2[16.7 µM],/,/,6
S=C1SCN(Cc2cccnc2)CN1Cc1cccnc1,85*,1,-3,-13,-14,93*
CN(C)C(CNC(=O)c1cccc(S(=O)(=O)Nc2ccccc2Cl)c1)c1ccccc1 (centres undefined),-27,1,-9,36,7,5
C[C@@H]1CCCCO[C@@H](CN(C)C(=O)NC2CCCCC2)[C@H](C)CN([C@H](C)CO)C(=O)c2cc(NC(=O)Nc3ccc(F)cc3)ccc2O1,/,/,-7[16.7 µM],/,/,74*
CCC(C)C(=O)OC1CCC=C2C=CC(C)C(CCC3CC(O)CC(=O)O3)C21 (centres undefined),-9,41*,50,33,-3,-31
Cc1nn(C)cc1NC(=O)C[C@H]1CC[C@@H]2[C@@H](COc3ccc(NC(=O)Nc4cccc(Cl)c4)cc3C(=O)N2C)O1,/,/,/,/,/,-24
COc1ccccc1C(=O)Nc1nc2ccccc2s1,29,-23,79*,47,-7,101*
O=C([C@@H]1N[C@@H]2c3ccc(C4=CCCCC4)c(=O)n3C[C@@H]2[C@H]1CO)N1CCC(Cc2ccccc2)CC1,/,/,-20[16.7 µM],/,/,/
COc1ccc2c3c(n(C)c2c1)[C@H](CO)N(Cc1ccccc1)CC31CCN(S(=O)(=O)c2ccc(C)cc2)CC1,/,/,/,/,/,84*
CCOC(=O)Cc1n[nH]c(=O)c2ccccc12,2,3,-7,0,7,-18
Cc1ccc(S(=O)(=O)N2CCC(=O)N(C(COCc3cccc(C(F)(F)F)c3)Cc3ccccc3)CC2)cc1 (centres undefined),-14,-7,56*,-4,7,9
C[C@@H]1CN([C@H](C)CO)C(=O)c2c(c3ccccc3n2C)-c2ccccc2CO[C@H]1CN(C)C(=O)Cc1ccccc1,/,-2,-32,/,/,0
CC(=C1C(=O)c2ccccc2C1=O)N1CCN(CCN=CC2=C(O)CC(C)(C)CC2=O)CC1,11,1,/,20,10,27
C[C@@H]1CN([C@H](C)CO)C(=O)c2cc(NS(=O)(=O)c3ccc(Cl)cc3)ccc2O[C@@H](C)CCCCO[C@@H]1CN(C)Cc1ccccc1,/,/,65*[16.7 µM],/,/,112*
COc1ccc(S(=O)(=O)Nc2ccc3c(c2)C(=O)N([C@H](C)CO)C[C@H](C)[C@@H](CN(C)Cc2ccc(Cl)c(Cl)c2)OCCCC[C@@H](C)O3)cc1,/,/,/,/,/,94*
COc1ccc(C#Cc2cccc(-c3nc(C(=O)N[C@@H]4CCN(Cc5ccccc5)C4)cc4c3[C@H](CCO)N(S(=O)C(C)(C)C)C4)c2)cc1OC (some centres undefined),/,/,/,/,/,16
C[C@@H]1CN([C@H](C)CO)C(=O)Cc2cc(NC(=O)C3CCCCC3)ccc2O[C@H]1CN(C)Cc1ccc(Cl)c(Cl)c1,/,/,10[16.7 µM],/,/,-5
COc1ccccc1-c1nnc(Sc2nc([N+](=O)[O-])nn2C)o1,/,-16,126*,22,-1,/
COc1ccccc1C(=O)NNC(=S)NC(=O)c1cc(OC)c(OC)c(OC)c1,-18,-4,29,13,-8,63*
O=C(c1cc([N+](=O)[O-])ccc1Cl)N1CCN(c2ccc([N+](=O)[O-])cc2)CC1,-40,8,/,2,2,70*
SMILES,PfHsp90 set2,N-glyco inh,HIV Env fusion,Arrestin-AP2 inh,Rtt109 HAT inh,PAX8 reporter
Cc1ccccc1CS(=O)(=O)c1ncc(Cl)c(C(=O)Nc2ccc(F)cc2)n1,114*,-9,24,-7,16,30
CCCC#Cc1ccc2c(c1)O[C@@H](CN(C)C(=O)c1ccncc1)[C@@H](C)CN([C@@H](C)CO)S2(=O)=O,/,/,-3[16.7 µM],/,/,/
CS(=O)(=O)N1CC(=O)N2[C@H](C1)[C@H](c1ccc(C#CCc3ccccc3)cc1)[C@@H]2CO,/,/,/,/,/,18
C[C@@H]1CCCCO[C@H](CN(C)C(=O)C2CCCCC2)[C@H](C)CN([C@@H](C)CO)C(=O)c2cc(NS(=O)(=O)c3ccc(Cl)cc3)ccc2O1,/,/,8[16.7 µM],/,/,76*
CCCNC(=O)[C@H]1[C@H](CO)[C@H]2Cn3c(ccc(C4=CCCCC4)c3=O)[C@@H]1N2,/,/,/,/,/,-8
O=C(NCc1ccccc1OC(F)(F)F)C1CCC(=O)N(Cc2ccccn2)C1 (centres undefined),4,3,1,16,0,7
Cc1ccc(CSCCNC(=O)c2ccc(Cl)c(S(=O)(=O)N3CCOCC3)c2)cc1,18,0,85*,-2,7,/
COc1ccc(C(NC(C)=O)c2ccc3cccnc3c2O)c(OC)c1 (centres undefined),/,-6,/,-1,-6,/
COc1ccc(NC(=O)/C(Cl)=C(/Cl)S(=O)Cc2ccccc2Cl)cn1 (centres undefined),107*,/,/,-16,?,/
C[C@@H]1CCCCO[C@@H](CN(C)Cc2ccc(Cl)c(Cl)c2)[C@H](C)CN([C@H](C)CO)C(=O)c2cc(NS(=O)(=O)c3ccc(Cl)cc3)ccc2O1,/,/,-10[16.7 µM],/,/,102*
COc1ccccc1C#Cc1ccc2c(c1)O[C@@H](CN(C)Cc1ccncc1)[C@@H](C)CN([C@H](C)CO)S2(=O)=O,/,/,?,/,/,4
COc1ccc(S(=O)(=O)N2CCCCN3[C@H](C2)[C@@H](c2ccc(C#CCC(C)C)cc2)[C@@H]3CO)cc1,/,/,/,/,/,-2
CS(=O)(=O)c1ccc(C(=O)OCC(=O)NC23CC4CC(CC(C4)C2)C3)cc1[N+](=O)[O-],9,3,-22,-2,1,53
COc1ccc(COc2cc(-c3cccc(OC)c3)nc3ccc(NC(=O)c4ccc(OC)cc4)cc23)cc1,-4,14,-9,0,-2,78*
COc1ccc2nc(NC(=O)c3ccccc3C(=O)O)sc2c1,2,2,-7,26,3,14
CC(=NNC(=S)N1CCN(c2ccccn2)CC1)c1nccs1,142*,-12,/,-12,5,/
CCOC(=O)N1CCC(NC(=O)c2ccc3c(c2)N=C(CC)c2cc(C)ccc2S3)CC1,-13,5,16,-4,2,48
O=C(c1ccccc1)N1N=C(C(F)(F)F)CC1(O)c1ccccc1O (centres undefined),-1,-1,58*,11,0,-22
